Experimental data gathered from unrelated publications.
Target: 3-phosphoinositide-dependent protein kinase 1 (PDPK1, Homo sapiens, UniProt O15530)
Mode: inhibitor

CNC(=O)c1cc(Oc2ccc(NC(=O)Nc3ccc(Cl)c(C(F)(F)F)c3)cc2)ccn1
inhibition (enzyme activity; 0.3 µM): -2%

Nc1ncc2cc(-c3c(Cl)cccc3-c3cccnc3)c(N3C[C@@H]4[C@@H](N)[C@@H]4C3)nc2n1
inhibition (enzyme activity, FRET; 25 µM): 0%

COc1cc(C[C@H]2C(=O)OC[C@@H]2Cc2ccc(OC)c(OC)c2)ccc1O
inhibition (enzyme activity, ADP detection; 100 µM): 18.6%

Cc1ccc(Nc2nccc(N(C)c3ccc4c(C)n(C)nc4c3)n2)cc1S(N)(=O)=O
inhibition (enzyme activity; 0.3 µM): 5%

CSc1nc(C)c(-c2ccnc(Nc3ccc(N4CCOCC4)cc3)c2)[nH]1
inhibition (enzyme activity; 10 µM): 41.3%

O=C(CSc1nc2nccnc2c(=O)n1CCc1ccccc1)Nc1nccs1
inhibition (enzyme activity; 10 µM): 11%

CN(C)C1CCN(CC#Cc2nn(C3CCCC3)c3nc(NCc4ccccc4)ncc23)C1 (centres unmarked)
inhibition (enzyme activity, FRET; 10 µM): 3%

CCCCNc1ncc2c(-c3ccc(F)cc3)nn(C[C@H]3CC[C@H](N)CC3)c2n1
inhibition (target engagement in cells, chemoproteomics; 20 mM): 7.1%

CN(c1ncccc1CNc1nc(Nc2ccc3c(c2)CC(=O)N3)ncc1C(F)(F)F)S(C)(=O)=O
inhibition (enzyme activity; 1 µM): 36%

COc1cccc2c(NCc3ccccc3)nc(-n3c(N)nc4ccccc43)nc12
inhibition (target engagement in cells, chemoproteomics; 20 mM): -5.3%

COc1cc2ncnc(Nc3ccc(Oc4ccccc4)cc3C)c2cc1OC
inhibition (enzyme activity; 1 µM): -2%
